This passage reports Growth and Activity results from ChEMBL document CHEMBL1136151, “Suzuki cross-coupling approaches to the synthesis of bioactive 3-substituted and 5-substituted-4-methoxy-6-methyl-2-pyrones” (Bioorg Med Chem Lett, 2003).

One experiment has as its system Aspergillus niger. In words: Percent growth of Aspergillus niger after 7 days of incubation. Set-up: concentration or dose not given beside the values. The class given is functional. In short, it runs like this: (§1)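 Fungal plate assay: pyrone dissolved in absolute EtOH at 10mg/mL and pipetted 2 cm offset from the centre of the plate containing the organism. EtOH alone served as control. Growth is recorded as percentage of the organism after 72 h and after 7 days of incubation.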
In turn, `CCCCC/C=C/c1c(OC)cc(C)oc1=O` yielded a Growth of 95%.
As for `COc1ccc(-c2c(OC)cc(C)oc2=O)cc1`, the Growth turned out to be 82%.
Compound `CCCCC/C=C/c1c(OC)cc(=O)oc1C` had a Growth of 95%.
Regarding `CCCCC/C=C/c1cc(C)oc(=O)c1`, the Growth is on record as 94%.
Regarding `CCCC/C=C/c1c(OC)cc(=O)oc1C`, the Growth is over 95%.

The test system of a further experiment is Aspergillus niger. Kind of experiment: Percent growth of Aspergillus niger after 72 hours of incubation. The class given is functional. Set-up: concentration or dose not given beside the values. The gist of the method:
as §1
`CCCCC/C=C/c1c(OC)cc(C)oc1=O` came in with a Growth of 90%.
For `COc1ccc(-c2c(OC)cc(C)oc2=O)cc1`, the Growth came out at 70%.
On the same count and under the same terms, for `CCCCC/C=C/c1c(OC)cc(=O)oc1C` the value was 82%; for `CCCCC/C=C/c1cc(C)oc(=O)c1`, 89%.
`CCCC/C=C/c1c(OC)cc(=O)oc1C` had a Growth of 68%.

In the next experiment the test system is Bacillus subtilis. Kind of experiment: Antimicrobial activity against Bacillus subtilis was determined after 96 hours of incubation. The class given is functional. In short, it runs like this:
(§2)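 Disk diffusion: cellulose disks loaded with test compound and placed on bacterial plates, with an EtOH control disk. Incubation 96 h. Read-out is the radius (mm) of the inhibition zone.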
For the compound `CCCCC/C=C/c1c(OC)cc(C)oc1=O`, the Activity worked out at 20 mm.
For `COc1ccc(-c2c(OC)cc(C)oc2=O)cc1`, the Activity worked out at 0 mm.
On to `CCCCC/C=C/c1c(OC)cc(=O)oc1C`, for which the Activity was determined as 19 mm.
Still for that read-out and setting: then `CCCCC/C=C/c1cc(C)oc(=O)c1`, with 18 mm; and `CCCC/C=C/c1c(OC)cc(=O)oc1C`, with 17 mm.

A further experiment relates to Botrytis cinerea. Kind of experiment: Percent growth of Botrytis cinerea after 7 days of incubation. The class given is functional. Set-up: concentration or dose not given beside the values. The gist of the method: as §1
For `CCCCC/C=C/c1c(OC)cc(C)oc1=O`, the Growth worked out at 100%.
Compound `COc1ccc(-c2c(OC)cc(C)oc2=O)cc1` displayed a Growth of 100%.
Regarding `CCCCC/C=C/c1c(OC)cc(=O)oc1C`, the Growth is given as 100%.
Compound `CCCCC/C=C/c1cc(C)oc(=O)c1` had a Growth of 100%.
Turning to `CCCC/C=C/c1c(OC)cc(=O)oc1C`, the Growth turned out to be 100%.

The next experiment has as its system Botrytis cinerea. Kind of experiment: Percent growth of Botrytis cinerea after 72 hours of incubation. The class given is functional. Set-up: concentration or dose not given beside the values. The gist of the method:
as §1
In the case of `CCCCC/C=C/c1c(OC)cc(C)oc1=O`, the Growth worked out at 53%.
Regarding `COc1ccc(-c2c(OC)cc(C)oc2=O)cc1`, the Growth is on record as 62%.
The compound `CCCCC/C=C/c1c(OC)cc(=O)oc1C` showed a Growth of 12%.
Turning to `CCCCC/C=C/c1cc(C)oc(=O)c1`, the Growth is given as 45%.
Compound `CCCC/C=C/c1c(OC)cc(=O)oc1C` had a Growth of 33%.

In another experiment the test system is Candida albicans. In words: Antimicrobial activity against Candida albicans was determined after 48 hours of incubation. The class given is functional. The gist of the method:
(§3)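 Disk diffusion on yeast plates: cellulose disks carrying test compound, with an EtOH control. Incubation 48 h. The inhibition zone radius is recorded in mm.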
Take `CCCCC/C=C/c1c(OC)cc(C)oc1=O`: the Activity was found to be 0 mm.
In the case of `COc1ccc(-c2c(OC)cc(C)oc2=O)cc1`, the Activity was 0 mm.
Still for that read-out and setting: for `CCCCC/C=C/c1c(OC)cc(=O)oc1C` the value was 12 mm; for `CCCCC/C=C/c1cc(C)oc(=O)c1`, 21 mm.
Turning to `CCCC/C=C/c1c(OC)cc(=O)oc1C`, the Activity stood at 18 mm.

Another experiment concerns Fusarium oxysporum. Kind of experiment: Percent growth of Fusarium oxysporum after 7 days of incubation. The class given is functional. Set-up: concentration or dose not given beside the values. The gist of the method:
as §1
Regarding `CCCCC/C=C/c1c(OC)cc(C)oc1=O`, the Growth was determined as 56%.
Same read-out and setting: for `COc1ccc(-c2c(OC)cc(C)oc2=O)cc1` the value was 60%.
The same measure, in the same setting: for `CCCCC/C=C/c1c(OC)cc(=O)oc1C` the value was 24%; for `CCCCC/C=C/c1cc(C)oc(=O)c1`, 24%.
Regarding `CCCC/C=C/c1c(OC)cc(=O)oc1C`, the Growth amounted to 35%.

The test system of another experiment is Fusarium oxysporum. Kind of experiment: Percent growth of Fusarium oxysporum after 72 hours of incubation. The class given is functional. Set-up: concentration or dose not given beside the values. The gist of the method:
as §1
In turn, `CCCCC/C=C/c1c(OC)cc(C)oc1=O` displayed a Growth of 11%.
Take `COc1ccc(-c2c(OC)cc(C)oc2=O)cc1`: the Growth came out at 7%.
As to `CCCCC/C=C/c1c(OC)cc(=O)oc1C`, the Growth worked out at 7%.
As to `CCCCC/C=C/c1cc(C)oc(=O)c1`, the Growth was determined as 2%.
Compound `CCCC/C=C/c1c(OC)cc(=O)oc1C` came in with a Growth of 7%.

The next experiment deals with Escherichia coli. Kind of experiment: Antimicrobial activity against Escherichia coli was determined after 96 hours of incubation. The class given is functional. In short, it runs like this: as §2
`CCCCC/C=C/c1c(OC)cc(C)oc1=O`: the Activity worked out at 0 mm.
The same measure, in the same setting: then `COc1ccc(-c2c(OC)cc(C)oc2=O)cc1`, with 0 mm.
Compound `CCCCC/C=C/c1c(OC)cc(=O)oc1C` registered an Activity of 20 mm.
Compound `CCCCC/C=C/c1cc(C)oc(=O)c1` gave an Activity of 18 mm.
On to `CCCC/C=C/c1c(OC)cc(=O)oc1C`, for which the Activity came out at 18 mm.

The next experiment concerns Globisporangium mamillatum. Kind of experiment: Percent growth of Pythium mammillatum after 7 days of incubation. The class given is functional. Set-up: concentration or dose not given beside the values. The gist of the method:
as §1
For the compound `CCCCC/C=C/c1c(OC)cc(C)oc1=O`, the Growth is on record as 100%.
`CCCCC/C=C/c1c(OC)cc(=O)oc1C` registered a Growth of 94%.
With `CCCCC/C=C/c1cc(C)oc(=O)c1`, the Growth is listed as 93%.
`CCCC/C=C/c1c(OC)cc(=O)oc1C` came in with a Growth of 92%.

The test system of the next experiment is Globisporangium mamillatum. Kind of experiment: Percent growth of Pythium mammillatum after 72 hours of incubation. The class given is functional. Set-up: concentration or dose not given beside the values. The gist of the method: as §1
With `CCCCC/C=C/c1c(OC)cc(C)oc1=O`, the Growth is recorded as 42%.
Compound `CCCCC/C=C/c1c(OC)cc(=O)oc1C` displayed a Growth of 24%.
Take `CCCCC/C=C/c1cc(C)oc(=O)c1`: the Growth is reported as 31%.
`CCCC/C=C/c1c(OC)cc(=O)oc1C` returned a Growth of 34%.

The next experiment relates to Globisporangium ultimum. Kind of experiment: Percent growth of Pythium ultimum after 7 days of incubation. The class given is functional. Set-up: concentration or dose not given beside the values. In short, it runs like this: as §1
On to `CCCCC/C=C/c1c(OC)cc(C)oc1=O`, for which the Growth is 75%.
The compound `COc1ccc(-c2c(OC)cc(C)oc2=O)cc1` gave a Growth of 100%.
Take `CCCCC/C=C/c1c(OC)cc(=O)oc1C`: the Growth was 100%.
In the case of `CCCCC/C=C/c1cc(C)oc(=O)c1`, the Growth is 100%.
Same read-out and setting: for `CCCC/C=C/c1c(OC)cc(=O)oc1C` the value was 100%.

Another experiment relates to Globisporangium ultimum. Kind of experiment: Percent growth of Pythium ultimum after 72 hours of incubation. The class given is functional. Set-up: concentration or dose not given beside the values. The gist of the method:
as §1
For the compound `CCCCC/C=C/c1c(OC)cc(C)oc1=O`, the Growth stood at 61%.
`COc1ccc(-c2c(OC)cc(C)oc2=O)cc1` registered a Growth of 100%.
`CCCCC/C=C/c1c(OC)cc(=O)oc1C` had a Growth of 100%.
The same measure, in the same setting: then `CCCCC/C=C/c1cc(C)oc(=O)c1`, with 95%; and `CCCC/C=C/c1c(OC)cc(=O)oc1C`, with 100%.

Another experiment concerns Schizosaccharomyces pombe. Kind of experiment: Antimicrobial activity against Schizosaccharomyces pombe was determined after 48 hours of incubation. The class given is functional. In short, it runs like this: as §3
Compound `CCCCC/C=C/c1c(OC)cc(C)oc1=O` registered an Activity of 0 mm.
`COc1ccc(-c2c(OC)cc(C)oc2=O)cc1` came in with an Activity of 0 mm.
`CCCCC/C=C/c1c(OC)cc(=O)oc1C` had an Activity of 26 mm.
Same read-out and setting: then `CCCCC/C=C/c1cc(C)oc(=O)c1`, with 34 mm; and `CCCC/C=C/c1c(OC)cc(=O)oc1C`, with 31 mm.

A further experiment deals with Saccharomyces cerevisiae. In words: Antimicrobial activity against Saccharomyces cerevisiae was determined after 48 hours of incubation. The class given is functional. The gist of the method:
as §3
In the case of `CCCCC/C=C/c1c(OC)cc(C)oc1=O`, the Activity came to 0 mm.
The same measure, in the same setting: then `COc1ccc(-c2c(OC)cc(C)oc2=O)cc1`, with 0 mm; and `CCCCC/C=C/c1c(OC)cc(=O)oc1C`, with 12 mm.
Turning to `CCCCC/C=C/c1cc(C)oc(=O)c1`, the Activity is reported as 0 mm.
Regarding `CCCC/C=C/c1c(OC)cc(=O)oc1C`, the Activity amounted to 15 mm.

A further experiment concerns Thanatephorus cucumeris. In words: Percent growth of Rhizoctonia solani after 7 days of incubation. The class given is functional. Set-up: concentration or dose not given beside the values. The gist of the method:
as §1
For the compound `CCCCC/C=C/c1c(OC)cc(C)oc1=O`, the Growth was found to be 100%.
For `COc1ccc(-c2c(OC)cc(C)oc2=O)cc1`, the Growth turned out to be 100%.
The compound `CCCCC/C=C/c1c(OC)cc(=O)oc1C` came in with a Growth of 100%.
In turn, `CCCCC/C=C/c1cc(C)oc(=O)c1` showed a Growth of 100%.
`CCCC/C=C/c1c(OC)cc(=O)oc1C` gave a Growth of 93.4%.

The next experiment concerns Thanatephorus cucumeris. Kind of experiment: Percent growth of Rhizoctonia solani after 72 hours of incubation. The class given is functional. Set-up: concentration or dose not given beside the values. The gist of the method: as §1
For the compound `CCCCC/C=C/c1c(OC)cc(C)oc1=O`, the Growth worked out at 47%.
The same measure, in the same setting: then `COc1ccc(-c2c(OC)cc(C)oc2=O)cc1`, with 81%; and `CCCCC/C=C/c1c(OC)cc(=O)oc1C`, with 33%; and `CCCCC/C=C/c1cc(C)oc(=O)c1`, with 38%.
Take `CCCC/C=C/c1c(OC)cc(=O)oc1C`: the Growth is listed as 41%.

In the next experiment the test system is Staphylococcus aureus. In words: Antimicrobial activity against Staphylococcus aureus was determined after 96 hours of incubation. The class given is functional. In short, it runs like this: as §2
With `CCCCC/C=C/c1c(OC)cc(C)oc1=O`, the Activity amounted to 0 mm.
As for `COc1ccc(-c2c(OC)cc(C)oc2=O)cc1`, the Activity turned out to be 0 mm.
For the compound `CCCCC/C=C/c1c(OC)cc(=O)oc1C`, the Activity turned out to be 16 mm.
In turn, `CCCCC/C=C/c1cc(C)oc(=O)c1` displayed an Activity of 17 mm.
Turning to `CCCC/C=C/c1c(OC)cc(=O)oc1C`, the Activity came to 15 mm.
